Assay results pooled from the literature.
Compare with care: the assays were run in different laboratories.
Target: Tyrosine-protein kinase Lyn (LYN, Homo sapiens, UniProt P07948)

The inhibition of O=C(Nc1cccnn1)N1CCN([C@@H]2CCOc3cc(C(F)(F)F)ccc32)CC1 is reported as -4% (enzyme activity; inhibitor; 20 µM).
Cn1cc(-c2cc(F)cc(N3CCn4c(cc5c4CCCC5)C3=O)c2CO)cc(Nc2ccc(N3CCN(C4COC4)CC3)cn2)c1=O gave an inhibition of 12% (enzyme activity; inhibitor; 0.1 µM).
The remaining binding of COc1ncccc1-c1cnn2ccc(N3CCN(C(=O)OC(C)C)CC3)nc12 is reported as 79% (binding; competition with immobilised ligand; 1 µM).
With O=c1[nH]c2ccccc2n1C1CCN(Cc2ccc(-c3[nH]c4cc5ncnc5cc4nc3-c3ccccc3)cc2)CC1 the remaining activity was 102% (enzyme activity; 0.5 µM).
Cc1nn(C)cc1-c1nc2c(N3CCN(Cc4ccc(Cl)cc4)CC3)c(Cl)cnc2[nH]1 gave a remaining binding of 86% (binding; competition with immobilised ligand; 1 µM).
The remaining binding of Cn1cncc1[C@](O)(COc1ccc(C#N)cc1-c1ccc(OC(F)(F)F)cc1)c1ccc(C#N)cc1 is reported as 90% (cell-free assay; competition with immobilised ligand; 1 µM).
CC(C)(C)c1cc(C=C(C#N)C#N)cc(Br)c1O gave a remaining activity of 74.1% (enzyme activity; inhibitor; 0.5 µM).
With N#CC1(c2ccccn2)CCN(Cc2cc(C(=O)O)c(=O)n3ccccc23)CC1 the remaining binding was 100% (cell-free assay; competition with immobilised ligand; 1 µM).
Cc1ncc(C)n2nc(/C=C/c3nc(N4CCCC4)cc(N4CCOCC4)n3)nc12 has an inhibition of -13% (enzyme activity; inhibitor; 10 µM).
